Screening data deposited in PubChem by several laboratories.
Shown are actives, neighbours in structure and some others; about 4% of the full set was active somewhere.
Mdm2 MdmX PPI = human Mdm2/MdmX binding inhibition. O15151+Q00987. SaOS-2 split-luciferase Mdm2/MdmX complementation, luminescence. inhibition, % at 8 µM. actives 3% (n = 330,000). AID 485346;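 active = inhibition of at least 50% at 8 µM in the primary screen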
Target sequence (O15151 whole entry, looked up): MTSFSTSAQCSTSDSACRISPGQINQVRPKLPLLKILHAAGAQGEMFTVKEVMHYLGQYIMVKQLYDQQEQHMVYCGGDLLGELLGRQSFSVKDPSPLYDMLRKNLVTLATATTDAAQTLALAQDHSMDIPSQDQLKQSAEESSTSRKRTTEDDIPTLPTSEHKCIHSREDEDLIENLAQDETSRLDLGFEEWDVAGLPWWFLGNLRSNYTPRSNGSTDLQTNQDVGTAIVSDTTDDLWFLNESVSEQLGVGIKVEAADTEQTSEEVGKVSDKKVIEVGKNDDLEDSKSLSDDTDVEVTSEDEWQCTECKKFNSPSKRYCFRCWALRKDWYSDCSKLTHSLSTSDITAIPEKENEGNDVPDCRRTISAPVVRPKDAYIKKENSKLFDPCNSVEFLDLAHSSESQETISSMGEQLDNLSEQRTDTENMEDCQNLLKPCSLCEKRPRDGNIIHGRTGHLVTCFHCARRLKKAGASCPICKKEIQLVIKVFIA
Target sequence (Q00987 whole entry, looked up): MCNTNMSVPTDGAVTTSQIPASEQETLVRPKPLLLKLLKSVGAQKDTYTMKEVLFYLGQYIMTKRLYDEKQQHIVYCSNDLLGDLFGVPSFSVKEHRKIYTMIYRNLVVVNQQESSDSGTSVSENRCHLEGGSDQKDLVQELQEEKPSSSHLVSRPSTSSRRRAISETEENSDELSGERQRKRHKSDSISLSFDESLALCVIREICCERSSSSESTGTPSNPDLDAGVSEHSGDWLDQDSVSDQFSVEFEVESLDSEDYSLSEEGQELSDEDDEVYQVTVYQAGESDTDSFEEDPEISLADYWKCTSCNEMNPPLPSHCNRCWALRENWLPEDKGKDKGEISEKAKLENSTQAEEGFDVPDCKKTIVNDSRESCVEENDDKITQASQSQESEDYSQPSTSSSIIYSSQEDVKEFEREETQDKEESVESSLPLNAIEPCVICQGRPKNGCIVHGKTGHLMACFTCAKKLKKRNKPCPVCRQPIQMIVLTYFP
ABHD5 PLIN5 PPI = blocks binding of human ABHD5 to perilipin-5; Q00G26+Q8WTS1; Split G. princeps luciferase complementation, luminescence, 4 h; inhibition, % at 4 µM; actives 0.78% (n = 360,000);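 active = inhibition above the mean inhibition across every tested compound plus 3 SD, cut at about 22% in these data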;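 note: 0% = DMSO only wells and the 100% control is not disclosed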
XBP1 UPR activ = adaptive UPR (XBP1) activation; CHO-XBP1 luciferase reporter, IRE1-XBP1 UPR activation, luminescence; percent of tunicamycin response, DMSO as zero; activation, % at 20 µM; actives 0.33% (n = 330,000); AID 463104;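 active = versus positive control, 20 µM dose yields 30% or more activation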;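 note: 100% = tunicamycin at 10 µg/mL and 0% = DMSO only wells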
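Material: CHO-XBP1 cells stably carrying IRE1-XBP1-driven luciferase reporter / Amount: 1000 cells per well / Compound: 20 µM, 1% DMSO / Times: 6 h treatment, 37 °C / Detection: luciferase luminescence / Measure: % activation of reporter signal versus tunicamycin and DMSO controls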
Exocytosis inh = lytic granule exocytosis inhibition; TALL-104 LAMP-1 surface exposure, flow cytometry; cells stimulated with thapsigargin and PMA; inhibition, % at 10 µM; actives 0.66% (n = 360,000); AID 651702;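 active = inhibition above about 55%, limit read from the data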
CHOP UPR activ = activators of apoptotic arm of unfolded protein response (CHOP); CHO-CHOP luciferase reporter, UPR activation, luminescence; percent of tunicamycin response over DMSO baseline; activation, % at 10 µM; actives 0.34% (n = 330,000);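 active = at 10 µM dose, activation of 40% or more, normalized to positive control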;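 note: 100% = tunicamycin at 10 µg/mL and 0% = DMSO alone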
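Assay system: CHO cells with stable CHOP pathway luciferase reporter; Buffer or medium: F12 plus 10% serum; Times: 16-18 h cell attachment, then 6 h compound exposure, 37 °C; Signal: luciferase luminescence; Read-out basis: percent activation relative to tunicamycin control; Control set: tunicamycin high control, DMSO low control.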
Mdm2 MdmX conf = human Mdm2/MdmX binding inhibition, confirmed; luminescent assay; actives 55% (n = 10,000); shares compounds with Mdm2 MdmX PPI; inhibition, % at 8 µM; in the data active = inhibition above about 40%
Full FLuc ctr = counter-screen for Mdm2/MdmX inhibitors: full-length luciferase. shares compounds with Mdm2 MdmX PPI. SaOS-2 full-length luciferase counterscreen, luminescence. inhibition, % at 8 µM. actives 77% (n = 6,200);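 active = mean inhibition at 8 µM reaching about 37%, which flags the compound as non-specific, limit read from the data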;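 note: p53-null SaOS-2 cells with luciferase driven by a doxycycline-inducible promoter; compound on cells about two nights before reading with doxycycline added after day one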
Granule exo CP1 = blocks lytic granule exocytosis; AID 651954; shares compounds with Exocytosis inh; actives 11% (n = 1,500); TALL-104 cells, LAMP-1 externalization, flow cytometry; stimulated with PMA plus thapsigargin; inhibition, % at 10 µM; in the data active = inhibition above about 60%;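 note: 0% = stimulated vehicle wells and 100% = unstimulated wells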
An asterisk follows results filed as active; x = no result shown.

SMILES	Mdm2 MdmX PPI	ABHD5 PLIN5 PPI	XBP1 UPR activ	Exocytosis inh	CHOP UPR activ	Mdm2 MdmX conf	Full FLuc ctr	Granule exo CP1
CCCCN(C)CC(O)Cn1cc(/C=C/C(=O)c2cccs2)c2ccccc21 (configuration not stated)	x	17	x	44	x	x	x	x
CCOc1cccc2sc(N(CCN(C)C)C(=O)c3cc4ccccc4cc3OC)nc12	69*	23*	-1	59*	1	28	x	15
COc1cc(C(O)P(=O)(OCC(C)C)c2ccc(N(C)C)cc2)cc(OC)c1OC (configuration not stated)	11	5	-2	-4	-1	x	x	x
O=C(c1ccc(-c2ccccc2)cc1)N1CCC2CC1c1cc(-c3ccc4c(c3)OCO4)ccc12 (configuration not stated)	x	-6	x	-1	x	x	x	x
CCOC(=O)c1c(NC(=O)c2cccs2)sc2c1CCN(C(=O)OCC)C2	65*	7	1	83*	2	36	x	5
O=[N+]([O-])c1cccc(-c2cc(-c3cc(Br)ccc3O)[nH]n2)c1	93*	-6	-1	100*	12	80*	59*	99*
COc1cccc(CN(CC(=O)NC2CCCC2)C(=O)c2csnn2)c1	-24	-5	-2	-11	1	x	x	x
CCc1ccc2nc(N(CCCN(C)C)C(=O)c3ccc(S(=O)(=O)N4CCCc5ccccc54)cc3)sc2c1	91*	17	27	56*	2	30	x	23
OC(CNCCC(c1ccccc1)c1ccccc1)COc1ccccc1 (configuration not stated)	70*	4	2	74*	-2	26	x	-4
CCN(c1ccccc1)S(=O)(=O)c1ccc(Cl)c(C(=O)N2CCCC2)c1	-12	5	0	1	2	x	x	x
O=C(Sc1ccc(Cl)cc1)c1cccc(Cn2cc(C(F)(F)F)ccc2=O)c1	4	0	13	7	22	x	x	x
COc1cc(CNC(C)c2ccccc2)cc(Br)c1OCc1ccc(F)cc1 (configuration not stated)	60*	-11	6	65*	1	63*	75*	-13
c1ccc(CNc2nc(N3CCN(Cc4ccccc4)CC3)nc3ccccc23)cc1	81*	16	-2	101*	2	25	x	24
N=c1c(S(=O)(=O)c2ccc(Cl)cc2)cc2c(=O)n3ccccc3nc2n1CCN1CCOCC1	16	14	1	-1	-1	x	x	x
CCc1cc(=O)[nH]c(SCc2cccc3ccccc23)n1	15	-10	-3	2	1	x	x	x
COc1ccc(CN2CCC(N(CCc3ccccc3)Cc3ccccc3)CC2)c(OC)c1	86*	0	-1	60*	0	31	x	1
COc1ccc(OC)c(N(CC(=O)Nc2cccc(C(F)(F)F)c2)S(C)(=O)=O)c1	7	-2	-3	1	-1	x	x	x
COc1cc(C2NC(=O)c3ccccc3O2)cc(OC)c1OC (configuration not stated)	-26	1	-2	0	1	x	x	x
c1ccc(CNc2c3ccccc3nc3ccccc23)cc1	70*	7	-1	61*	2	30	61*	-4
Cc1ccc(NC(=O)CSc2nc3ccccc3c(=O)n2CCCN2CCCCC2)cc1Cl	100*	14	5	79*	2	78*	55*	58
COc1ccc(C(CCN(Cc2ccc(OC)c(OC)c2)C(C)=O)c2ccccc2)cc1 (configuration not stated)	18	5	-3	0	-3	x	x	x
Cc1cc(C)c2nc(C)cc(N/N=C/c3ccc(O)cc3)c2c1	98*	5	3	87*	15	100*	50*	101*
